In ChEMBL document CHEMBL4665832, “Benzylidene thiazolidinediones: Synthesis, in vitro investigations of antiproliferative mechanisms and in vivo efficacy determination in combination with Imatinib” (Bioorg Med Chem Lett, 2020):

How the values were obtained:
[1] = Cytotoxicity against hepatocytes (unknown origin) assessed as cell growth by MTT assay relative to control; assay type: cell-based, Hepatocyte; parameters: concentration or dose not given beside the values
[2] = system: HOP-62; assay: Antiproliferative activity against human HOP-62 cells assessed as cell growth inhibition; assay type: functional
In short: (§1)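 Cell lines screened for growth inhibition and GI₅₀ derived. Each value is the mean of 3 independent experiments.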

[3] = system: PC-3; assay: Antiproliferative activity against human PC-3 cells assessed as cell growth inhibition; assay type: functional; in short: as §1
[4] = system: MCF7; assay: Antiproliferative activity against human MCF7 cells assessed as cell growth inhibition; assay type: functional; in short: as §1
[5] = system: K562; assay: Antiproliferative activity against human K562 cells assessed as cell growth inhibition; assay type: functional; in short: as §1
[6] = Antiproliferative activity against human GURAV cells assessed as cell growth inhibition; assay type: functional; in short: as §1
[7] = system: KB; assay: Antiproliferative activity against human KB cells assessed as cell growth inhibition; assay type: functional; in short: as §1
[8] = system: HL-60; assay: Antiproliferative activity against human HL-60 cells assessed as cell growth inhibition; assay type: functional; in short: as §1
[9] = system: Jurkat; assay: Antiproliferative activity against human Jurkat cells assessed as cell growth inhibition; assay type: functional; in short: as §1
[10] = system: MOLT-4; assay: Antiproliferative activity against human MOLT-4 cells assessed as cell growth inhibition; assay type: functional; in short: as §1
[11] = system: U-937; assay: Antiproliferative activity against human U-937 cells assessed as cell growth inhibition; assay type: functional; in short: as §1
[12] = system: A549; assay: Antiproliferative activity against human A549 cells assessed as cell growth inhibition; assay type: functional; in short: as §1
[13] = system: NCI-H226; assay: Antiproliferative activity against human NCI-H226 cells assessed as cell growth inhibition; assay type: functional; in short: as §1

Row | Structure (SMILES) | GI50 [3] | GI50 [4] | GI50 [5] | GI50 [7] | GI50 [8] | GI50 [9] | GI50 [10] | GI50 [11] | GI50 [12] | GI50 [13] | viability [1] | GI50 [2] | GI50 [6]
1 | Cc1c(NC(=O)COc2ccc(/C=C3\SC(=O)NC3=O)cc2)c(=O)n(-c2ccccc2)n1C | – | – | – | – | – | – | – | – | – | – | > 70% | – | –
2 | Cc1cc(NC(=O)COc2ccc(/C=C3\SC(=O)NC3=O)cc2)no1 | – | – | – | – | – | – | – | – | – | – | > 70% | – | –
3 | CCCCC1=NC2(CCCC2)C(=O)N1NC(=O)COc1ccc(/C=C2\SC(=O)NC2=O)cc1 | – | – | – | – | – | – | – | – | – | – | > 70% | – | –
4 | O=C1NC(=O)/C(=C/c2ccc(OCC(=O)N3C(=O)c4ccccc4S3(=O)=O)cc2)S1 | – | – | – | – | – | – | – | – | – | – | > 70% | – | –
5 | COc1cccc2c1C(=O)c1c(O)c3c(c(O)c1C2=O)C[C@@](O)(C(=O)CO)C[C@@H]3O[C@H]1C[C@H](N)[C@H](O)[C@H](C)O1 [DOXORUBICIN] | < 0.1 µM | < 0.1 µM | < 0.1 µM | < 0.1 µM | – | – | – | – | – | – | – | < 0.1 µM | < 0.1 µM

The next lines start with results.

Row | GI50 [3] | GI50 [4] | GI50 [5] | GI50 [7] | GI50 [8] | GI50 [9] | GI50 [10] | GI50 [11] | GI50 [12] | GI50 [13] | Structure (SMILES) | viability [1] | GI50 [2] | GI50 [6]
6 | 58.3 µM | 28.3 µM | 10.7 µM | 75 µM | – | – | – | – | – | – | Cc1cccc(NC(=O)COc2ccc(/C=C3\SC(=O)NC3=O)cc2)n1 | > 70% | 81.4 µM | 60.9 µM
7 | > 100 µM | 61.7 µM | 6.7 µM | > 100 µM | 97.6 µM | 21.9 µM | > 100 µM | 60 µM | – | – | O=C(COc1ccc(/C=C2\SC(=O)NC2=O)cc1)Nc1c(Cl)cccc1Cl | > 70% | > 100 µM | 56.8 µM
8 | > 100 µM | 61.2 µM | 45.8 µM | > 100 µM | – | – | – | – | – | – | Cc1cccc2sc(NC(=O)COc3ccc(/C=C4\SC(=O)NC4=O)cc3)nc12 | > 70% | > 100 µM | 58.7 µM
9 | 83.4 µM | 51.1 µM | 7.4 µM | 50.3 µM | 52.4 µM | > 100 µM | 42.7 µM | 46.3 µM | – | – | O=C(COc1ccc(/C=C2\SC(=O)NC2=O)cc1)Nc1ccc(Cl)cc1 | > 70% | 36.1 µM | 35.6 µM
10 | > 100 µM | 58.5 µM | 20.5 µM | > 100 µM | – | – | – | – | – | – | O=C(COc1ccc(/C=C2\SC(=O)NC2=O)cc1)Nc1cccc([N+](=O)[O-])c1 | > 70% | > 100 µM | 71.5 µM
11 | – | – | – | – | – | – | – | – | 88.7 µM | 57.8 µM | Cc1cnc(NC(=O)COc2ccc(/C=C3\SC(=O)NC3=O)cc2)s1 | > 70% | – | –
12 | > 100 µM | 67.4 µM | 16.3 µM | 78.6 µM | – | – | – | – | – | – | O=C(COc1ccc(/C=C2\SC(=O)NC2=O)cc1)Nc1ccc(C(F)(F)F)cc1Cl | > 70% | > 100 µM | 99.3 µM
13 | – | – | 40.1 µM | – | – | – | – | – | – | – | CCc1ccc(CCOc2ccc(CC3SC(=O)NC3=O)cc2)nc1 (centres undefined) [PIOGLITAZONE] | – | – | –
